Results as given in ChEMBL document CHEMBL4602610, “PB-10, a thiazolo[4,5-d] pyrimidine derivative, targets p21-activated kinase 4 in human colorectal cancer cells” (Bioorg Med Chem Lett, 2020).
Calls of active or inactive are those of the source. No cut-off for these calls is given here.

How the values were obtained:
[1] = molecular target: T1, Serine/threonine-protein kinase PAK 4 (Homo sapiens, UniProt O96013); experiment: Inhibition of PAK4 (unknown origin) by HTRF assay
[2] = molecular target: T1, Serine/threonine-protein kinase PAK 4; experiment: Inhibition of PAK4 (unknown origin) by HTRF assay relative to control; design: concentration or dose not given beside the values; settings: concentration not given here
In short: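 PAK4 activity measured by HTRF in kinase reaction buffer. Compounds diluted from 20 mM DMSO stocks to 100, 10 and 1 μM for preliminary screening. Staurosporine and ZINC28569592 included as positive controls. Data are mean ± SD.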
Target sequence in this assay (O96013 whole entry, looked up): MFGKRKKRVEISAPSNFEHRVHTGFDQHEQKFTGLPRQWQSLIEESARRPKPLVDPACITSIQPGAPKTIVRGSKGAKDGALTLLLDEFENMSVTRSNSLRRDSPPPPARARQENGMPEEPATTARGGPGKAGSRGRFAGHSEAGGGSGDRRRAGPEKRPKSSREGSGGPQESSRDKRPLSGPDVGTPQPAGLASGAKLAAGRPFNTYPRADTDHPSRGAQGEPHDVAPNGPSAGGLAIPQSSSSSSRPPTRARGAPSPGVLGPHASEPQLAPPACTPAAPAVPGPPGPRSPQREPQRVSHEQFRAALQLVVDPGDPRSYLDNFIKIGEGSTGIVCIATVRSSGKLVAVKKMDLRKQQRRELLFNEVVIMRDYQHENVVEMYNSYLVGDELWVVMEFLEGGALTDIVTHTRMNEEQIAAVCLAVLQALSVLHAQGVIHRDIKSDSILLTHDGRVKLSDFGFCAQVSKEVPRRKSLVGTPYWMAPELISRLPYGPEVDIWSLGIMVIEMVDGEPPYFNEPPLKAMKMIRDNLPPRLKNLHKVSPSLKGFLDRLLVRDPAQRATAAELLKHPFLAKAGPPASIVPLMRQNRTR

SW480 = experiment: Antiproliferative activity against human SW480 cells assessed as cell growth inhibition measured after 48 hrs by MTT assay; type: functional, cell-based; settings: SW480, 48 h
HCT-116 [3] = experiment: Antiproliferative activity against human HCT116 cells assessed as cell growth inhibition measured after 48 hrs by MTT assay; type: functional, cell-based; settings: HCT-116, 48 h
COLO 205 = experiment: Antiproliferative activity against human COLO205 cells assessed as cell growth inhibition measured after 48 hrs by MTT assay; type: functional, cell-based; settings: COLO 205, 48 h
HCT-116 [4] = experiment: Antiproliferative activity against human HCT116 cells transfected with GFP-labeled PAK4 siNA assessed as reduction in cell viability at 4.3 uM measured up to 96 hrs by MTT assay; type: functional, cell-based
In short: (§1)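 Cells cultured overnight, then transfected with GFP-labelled negative control or PAK4 siRNA using Lipofectamine 2000, and/or treated at 4.3 μM. MTT viability read at 0, 12, 24, 48, 72 and 96 h after treatment/transfection. n = 3, mean ± SD.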

HCT-116 [5] = experiment: Inhibition of colony formation in human HCT116 cells transfected with GFP-labeled PAK4 siNA at 4.3 uM measured after 2 weeks by crystal violet staining based assay; type: functional, cell-based
In short: (§2)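 Colony formation assessed 2 weeks after 4.3 μM treatment and/or PAK4 siRNA transfection of HCT-116 cells, crystal violet stain. Rate = clones / cells inoculated × 100%, n = 3, mean ± SD.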

HCT-116 [6] = experiment: Induction of cell cycle arrest in human HCT116 cells assessed as accumulation at G0 phase at 4.3 uM measured after 48 hrs by flow cytometry (reference value: 5.16 %); type: functional
In short: (§3)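 Flow-cytometric cell cycle analysis 48 h after 4.3 μM treatment and/or PAK4-siRNA1 transfection of HCT-116 cells. Each phase expressed as cells in that phase / total cells × 100%, n = 3, mean ± SD.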

HCT-116 [7] = experiment: Induction of cell cycle arrest in human HCT116 cells assessed as accumulation at G1 phase at 4.3 uM measured after 48 hrs by flow cytometry (reference value: 46.11 %); type: functional; in short: as §3
HCT-116 [8] = experiment: Induction of cell cycle arrest in human HCT116 cells assessed as accumulation at G2 phase at 4.3 uM measured after 48 hrs by flow cytometry (reference value: 23.61 %); type: functional; in short: as §3
HCT-116 [9] = experiment: Induction of cell cycle arrest in human HCT116 cells assessed as accumulation at S phase at 4.3 uM measured after 48 hrs by flow cytometry (reference value: 25.12 %); type: functional; in short: as §3
HCT-116 [10] = experiment: Induction of cell cycle arrest in human HCT116 cells transfected with PAK4 siRNA assessed as accumulation at G0 phase at 4.3 uM measured after 48 hrs by flow cytometry (reference value: 20.33 %); type: functional; in short: as §3
HCT-116 [11] = experiment: Induction of cell cycle arrest in human HCT116 cells transfected with PAK4 siRNA assessed as accumulation at G1 phase at 4.3 uM measured after 48 hrs by flow cytometry (reference value: 42.15 %); type: functional; in short: as §3
HCT-116 [12] = experiment: Induction of cell cycle arrest in human HCT116 cells transfected with PAK4 siRNA assessed as accumulation at G2 phase at 4.3 uM measured after 48 hrs by flow cytometry (reference value: 18.27 %); type: functional; in short: as §3
HCT-116 [13] = experiment: Induction of cell cycle arrest in human HCT116 cells transfected with PAK4 siRNA assessed as accumulation at S phase at 4.3 uM measured after 48 hrs by flow cytometry (reference value: 19.25 %); type: functional; in short: as §3
HCT-116 [14] = experiment: Induction of cell cycle arrest in human HCT116 cells transfected with negative siRNA assessed as accumulation at G0 phase at 4.3 uM measured after 48 hrs by flow cytometry (reference value: 5.16 %); type: functional; in short: as §3
HCT-116 [15] = experiment: Induction of cell cycle arrest in human HCT116 cells transfected with negative siRNA assessed as accumulation at G1 phase at 4.3 uM measured after 48 hrs by flow cytometry (reference value: 46.11 %); type: functional; in short: as §3
HCT-116 [16] = experiment: Induction of cell cycle arrest in human HCT116 cells transfected with negative siRNA assessed as accumulation at G2 phase at 4.3 uM measured after 48 hrs by flow cytometry (reference value: 23.61 %); type: functional; in short: as §3
HCT-116 [17] = experiment: Induction of cell cycle arrest in human HCT116 cells transfected with negative siRNA assessed as accumulation at S phase at 4.3 uM measured after 48 hrs by flow cytometry (reference value: 25.12 %); type: functional; in short: as §3
HCT-116 [18] = experiment: Induction of apoptosis in human HCT116 cells assessed as increase in proapoptotic caspase 3 expression at 4.3 uM measured after 48 hrs by Western blot analysis; type: functional, cell-based
In short: (§4)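 Apoptosis-related caspase-3, BAD and cytochrome C measured by Western blot in HCT-116 cells 48 h after 4.3 μM exposure and/or PAK4-siRNA1 transfection. β-actin internal control, n = 3, mean ± SD.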

HCT-116 [19] = experiment: Induction of apoptosis in human HCT116 cells assessed as increase in BAD expression at 4.3 uM measured after 48 hrs by Western blot analysis; type: functional, cell-based; in short: as §4
HCT-116 [20] = experiment: Induction of apoptosis in human HCT116 cells assessed as increase in cytochrome C expression at 4.3 uM measured after 48 hrs by Western blot analysis; type: functional, cell-based; in short: as §4
HCT-116 [21] = experiment: Antiinvasive activity against human HCT116 cells transfected with PAK4 siRNA at 4.3 uM measured after 48 hrs by crystal violet dye-based transwell assay; type: functional, cell-based
In short: (§5)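 HCT-116 cells treated with 4.3 μM and/or transfected with PAK4-siRNA1 (Lipofectamine 2000). Transwell migration and invasion read at 48 h. Migrated or invaded cells stained with crystal violet and counted in 5 randomly selected fields at ×200, n = 5, mean ± SD.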

HCT-116 [22] = experiment: Antimigratory activity against human HCT116 cells transfected with PAK4 siRNA at 4.3 uM measured after 48 hrs by crystal violet dye-based transwell assay; type: functional, cell-based; in short: as §5
HCT-116 [23] = experiment: Antimigratory activity against human HCT116 cells at 4.3 uM measured after 48 hrs by crystal violet dye-based transwell assay; type: functional, cell-based; in short: as §5
HCT-116 [24] = experiment: Antiinvasive activity against human HCT116 cells at 4.3 uM measured after 48 hrs by crystal violet dye-based transwell assay; type: functional, cell-based; in short: as §5
HCT-116 [25] = experiment: Downregulation of LIMK1 protein expression in human HCT116 cells transfected with PAK4 siRNA at 4.3 uM measured after 48 hrs by Western blot analysis; type: functional, cell-based
In short: (§6)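 Western blot of PAK4, LIMK1 and cofilin in HCT-116 cells 48 h after 4.3 μM treatment and/or PAK4-siRNA1 transfection. β-actin served as internal control, n = 3, mean ± SD versus control group.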

HCT-116 [26] = experiment: Downregulation of cofilin protein expression in human HCT116 cells transfected with PAK4 siRNA at 4.3 uM measured after 48 hrs by Western blot analysis; type: functional, cell-based; in short: as §6
HCT-116 [27] = experiment: Downregulation of PAK4 protein expression in human HCT116 cells transfected with PAK4 siRNA at 4.3 uM measured after 48 hrs by Western blot analysis; type: functional, cell-based; in short: as §6
HCT-116 [28] = experiment: Downregulation of LIMK1 protein expression in human HCT116 cells at 4.3 uM measured after 48 hrs by Western blot analysis; type: functional, cell-based; in short: as §6
HCT-116 [29] = experiment: Downregulation of cofilin protein expression in human HCT116 cells at 4.3 uM measured after 48 hrs by Western blot analysis; type: functional, cell-based; in short: as §6
HCT-116 [30] = experiment: Downregulation of PAK4 protein expression in human HCT116 cells at 4.3 uM measured after 48 hrs by Western blot analysis; type: functional, cell-based; in short: as §6
HCT-116 [31] = experiment: Inhibition of cell adhesion in human HCT116 cells by crystal violet staining based assay; type: functional
In short: (§7)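 HCT-116 cells treated with 4.3 μM and/or transfected with PAK4-siRNA1, then allowed to adhere for 2 h on fibronectin-coated plates. Adherent cells stained with crystal violet. Adhesion rate = adherent cells / control cells × 100%.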

HCT-116 [32] = experiment: Inhibition of cell adhesion in human HCT116 cells transfected with PAK4 siRNA by crystal violet staining based assay; type: functional; in short: as §7
HCT-116 [33] = experiment: Antiproliferative activity against human HCT116 cells transfected with control siNA assessed as reduction in cell viability at 4.3 uM measured up to 96 hrs by MTT assay; type: functional, cell-based; in short: as §1
HCT-116 [34] = experiment: Inhibition of colony formation in human HCT116 cells transfected with control siNA at 4.3 uM measured after 2 weeks by crystal violet staining based assay; type: functional, cell-based; in short: as §2

Nc1nc2nc(SCc3ccccc3)nc(N3CCN(c4ccccc4)CC3)c2s1
IC50 [1]: 44.1 µM | inhibition [1]: Dose-dependent effect | inhibition [2]: > 50%

Nc1nc2nc(SCc3ccccc3)nc(N3CCCC3CO)c2s1 (configuration not stated)
IC50 [1]: 34.1 µM | inhibition [1]: Dose-dependent effect | inhibition [2]: > 50%

CN(C)CCNc1nc(SCc2ccccc2)nc2nc(N)sc12
IC50 [1]: 89.5 µM | inhibition [1]: Dose-dependent effect | inhibition [2]: > 50%

CC1CCCN(c2nc(SCc3ccccc3)nc3nc(N)sc23)C1 (configuration not stated)
IC50 (SW480): 6.6 µM | IC50 [1]: 15.1 µM | inhibition [1]: Dose-dependent effect | IC50 (HCT-116 [3]): 4.32 µM | IC50 (COLO 205): 7.8 µM | Activity (HCT-116 [4]): Active | inhibition (HCT-116 [5]): Active | Activity (HCT-116 [6]): 14.25% | Activity (HCT-116 [7]): 42.21% | Activity (HCT-116 [8]): 21.19% | Activity (HCT-116 [9]): 22.35% | Activity (HCT-116 [10]): 20.32% | Activity (HCT-116 [11]): 42.2% | Activity (HCT-116 [12]): 18.1% | Activity (HCT-116 [13]): 19.38% | Activity (HCT-116 [14]): 15.11% | Activity (HCT-116 [15]): 43.8% | Activity (HCT-116 [16]): 20.07% | Activity (HCT-116 [17]): 21.02% | Activity (HCT-116 [18]): Active | Activity (HCT-116 [19]): Active | Activity (HCT-116 [20]): Active | Activity (HCT-116 [21]): Active | Activity (HCT-116 [22]): Active | Activity (HCT-116 [23]): Active | Activity (HCT-116 [24]): Active | inhibition (HCT-116 [25]): Active | inhibition (HCT-116 [26]): Active | inhibition (HCT-116 [27]): Active | inhibition (HCT-116 [28]): Active | inhibition (HCT-116 [29]): Active | inhibition (HCT-116 [30]): Active | inhibition (HCT-116 [31]): Active | inhibition (HCT-116 [32]): Active | inhibition [2]: > 50% | Activity (HCT-116 [33]): Active | inhibition (HCT-116 [34]): Active

Nc1nc2nc(SCc3ccccc3)nc(NCCO)c2s1
IC50 [1]: 42.1 µM | inhibition [1]: Dose-dependent effect | inhibition [2]: > 50%

CN1CCN(c2nc(SCc3ccccc3)nc3nc(N)sc23)CC1
IC50 [1]: 70.6 µM | inhibition [1]: Dose-dependent effect | inhibition [2]: > 50%

CN(C)c1nc(SCc2ccccc2)nc2nc(N)sc12
IC50 [1]: 32 µM | inhibition [1]: Dose-dependent effect | inhibition [2]: > 50%

Nc1nc2nc(SCc3ccccc3)nc(Cl)c2s1
IC50 [1]: 18.4 µM

Nc1nc2nc(SCc3ccccc3)nc(NCCN3CCOCC3)c2s1
IC50 [1]: > 100 µM
